Assay results from ChEMBL document CHEMBL1165950, “Design and synthesis of new potent anticancer pyrazoles with high FLT3 kinase inhibitory selectivity” (Bioorg Med Chem, 2010).

Legend:
Assay type in all cases: functional
NCI-H23 = test: Cytotoxicity against human NCI-H23 cells assessed as cell growth at 10 uM; details: read-out: Activity
Summary of the method: (§1)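 NCI-60 screen: cells grown in RPMI 1640 with 5% FBS and 2 mM L-glutamine, plated at 5000–40,000 cells/well according to doubling time, and preincubated 24 h at 37 °C, 5% CO2. The single 10 µM dose (DMSO stock) was added, then incubated 48 h. Cells were TCA-fixed and stained with 0.4% SRB, read at 515 nm, and growth % calculated against time-zero and control plates.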

LOX IMVI = test: Cytotoxicity against human LOXIMVI cells assessed as cell growth at 10 uM; details: read-out: Activity; summary of the method: as §1
SNB-75 = test: Cytotoxicity against human SNB75 cells assessed as cell growth at 10 uM; details: read-out: Activity; summary of the method: as §1
SK-OV-3 = test: Cytotoxicity against human SKOV3 cells assessed as cell growth at 10 uM; details: read-out: Activity; summary of the method: as §1
TK-10 = test: Cytotoxicity against human TK10 cells assessed as cell growth at 10 uM; details: read-out: Activity; summary of the method: as §1
SK-MEL-2 = test: Cytotoxicity against human SK-MEL-2 cells assessed as cell growth at 10 uM; details: read-out: Activity; summary of the method: as §1
OVCAR-5 = test: Cytotoxicity against human OVCAR5 cells assessed as cell growth at 10 uM; details: read-out: Activity; summary of the method: as §1
A549 = test: Cytotoxicity against human A549 cells assessed as cell growth at 10 uM; details: read-out: Activity
Summary of the method: (§2)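 Single-dose NCI-60 screen at 10 µM. Cells were grown in RPMI 1640 with 5% FBS and 2 mM L-glutamine, then treated for 48 h at 37 °C. Protein was measured by SRB staining with absorbance at 515 nm. Percentage growth was recorded, and inhibition percentage was calculated as 100 minus growth percentage.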

HCT-15 = test: Cytotoxicity against human HCT15 cells assessed as cell growth at 10 uM; details: read-out: Activity; summary of the method: as §2
NCI/ADR-RES = test: Cytotoxicity against human NCI/ADR-RES cells assessed as cell growth at 10 uM; details: read-out: Activity; summary of the method: as §1
SNB-19 = test: Cytotoxicity against human SNB19 cells assessed as cell growth at 10 uM; details: read-out: Activity; summary of the method: as §1
T47D = test: Cytotoxicity against human T47D cells assessed as cell growth at 10 uM; details: read-out: Activity; summary of the method: as §1
[1] = Cytotoxicity against human […] cells assessed as cell growth at 10 uM; details: read-out: Activity; summary of the method: as §1
SR = test: Cytotoxicity against human SR cells assessed as cell growth at 10 uM; details: read-out: Activity; summary of the method: as §1
SW-620 = test: Cytotoxicity against human SW620 cells assessed as cell growth at 10 uM; details: read-out: Activity; summary of the method: as §1
M14 = test: Cytotoxicity against human M14 cells assessed as cell growth at 10 uM; details: read-out: Activity; summary of the method: as §1
NCI-H460 = test: Cytotoxicity against human NCI-H460 cells assessed as cell growth at 10 uM; details: read-out: Activity; summary of the method: as §1
SF-295 = test: Cytotoxicity against human SF295 cells assessed as cell growth at 10 uM; details: read-out: Activity; summary of the method: as §1
[2] = Cytotoxicity against human Hs 578T cells assessed as cell growth at 10 uM; details: read-out: Activity; summary of the method: as §2
U-251 = test: Cytotoxicity against human U251 cells assessed as cell growth at 10 uM; details: read-out: Activity; summary of the method: as §1
UO-31 = test: Cytotoxicity against human UO31 cells assessed as cell growth at 10 uM; details: read-out: Activity; summary of the method: as §1
OVCAR-3 = test: Cytotoxicity against human OVCAR-3 cells assessed as cell growth at 10 uM; details: read-out: Activity; summary of the method: as §1
COLO 205 = test: Cytotoxicity against human COLO205 cells assessed as cell growth at 10 uM; details: read-out: Activity; summary of the method: as §2
IGROV-1 = test: Cytotoxicity against human IGROV1 cells assessed as cell growth at 10 uM; details: read-out: Activity; summary of the method: as §2
NCI-H322M = test: Cytotoxicity against human NCI-H322M cells assessed as cell growth at 10 uM; details: read-out: Activity; summary of the method: as §1
MOLT-4 = test: Cytotoxicity against human MOLT4 cells assessed as cell growth at 10 uM; details: read-out: Activity; summary of the method: as §1
EKVX = test: Cytotoxicity against human EKVX cells assessed as cell growth at 10 uM; details: read-out: Activity; summary of the method: as §2
K562 = test: Cytotoxicity against human K562 cells assessed as cell growth at 10 uM; details: read-out: Activity; summary of the method: as §2
HL-60(TB) = test: Cytotoxicity against human HL-60(TB) cells assessed as cell growth at 10 uM; details: read-out: Activity
Summary of the method: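 NCI 60-cell panel screen at a single concentration of 10 µM. Cells are grown in RPMI 1640 with 5% FBS and 2 mM L-glutamine and read by SRB protein staining at 515 nm. Percent growth is measured relative to time-zero and untreated controls; inhibition % is 100 minus growth %.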

Malme-3M = test: Cytotoxicity against human MALME-3M cells assessed as cell growth at 10 uM; details: read-out: Activity; summary of the method: as §1
DU-145 = test: Cytotoxicity against human DU145 cells assessed as cell growth at 10 uM; details: read-out: Activity; summary of the method: as §2
BT-549 = test: Cytotoxicity against human BT549 cells assessed as cell growth at 10 uM; details: read-out: Activity; summary of the method: as §2
CAKI-1 = test: Cytotoxicity against human Caki1 cells assessed as cell growth at 10 uM; details: read-out: Activity; summary of the method: as §2
HT-29 = test: Cytotoxicity against human HT-29 cells assessed as cell growth at 10 uM; details: read-out: Activity; summary of the method: as §2
SF-539 = test: Cytotoxicity against human SF539 cells assessed as cell growth at 10 uM; details: read-out: Activity; summary of the method: as §1
MCF7 = test: Cytotoxicity against human MCF7 cells assessed as cell growth at 10 uM; details: read-out: Activity; summary of the method: as §1
A498 = test: Cytotoxicity against human A498 cells assessed as cell growth at 10 uM; details: read-out: Activity; summary of the method: as §2
CCRF-CEM = test: Cytotoxicity against human CCRF-CEM cells assessed as cell growth at 10 uM; details: read-out: Activity; summary of the method: as §2
HOP-92 = test: Cytotoxicity against human HOP92 cells assessed as cell growth at 10 uM; details: read-out: Activity; summary of the method: as §2
NCI-H226 = test: Cytotoxicity against human NCI-H226 cells assessed as cell growth at 10 uM; details: read-out: Activity; summary of the method: as §1
SF-268 = test: Cytotoxicity against human SF268 cells assessed as cell growth at 10 uM; details: read-out: Activity; summary of the method: as §1
HOP-62 = test: Cytotoxicity against human HOP62 cells assessed as cell growth at 10 uM; details: read-out: Activity; summary of the method: as §2
ACHN = test: Cytotoxicity against human ACHN cells assessed as cell growth at 10 uM; details: read-out: Activity; summary of the method: as §2
HCC 2998 = test: Cytotoxicity against human HCC2998 cells assessed as cell growth at 10 uM; details: read-out: Activity; summary of the method: as §2
MDA-MB-435 = test: Cytotoxicity against human MDA-MB-435 cells assessed as cell growth at 10 uM; details: read-out: Activity; summary of the method: as §1
KM12 = test: Cytotoxicity against human KM12 cells assessed as cell growth at 10 uM; details: read-out: Activity; summary of the method: as §1
OVCAR-8 = test: Cytotoxicity against human OVCAR8 cells assessed as cell growth at 10 uM; details: read-out: Activity; summary of the method: as §1
786-0 = test: Cytotoxicity against human 786-0 cells assessed as cell growth at 10 uM; details: read-out: Activity; summary of the method: as §2
UACC-62 = test: Cytotoxicity against human UACC62 cells assessed as cell growth at 10 uM; details: read-out: Activity; summary of the method: as §1
HCT-116 = test: Cytotoxicity against human HCT116 cells assessed as cell growth at 10 uM; details: read-out: Activity; summary of the method: as §2
[3] = Growth inhibition of human NCI60 cells at 10 uM after 48 hrs by sulforhodamine B assay relative to control; details: NCI60, 48 h, read-out: GI
Summary of the method: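 Single-dose NCI screen at 10 µM across the 60-line panel, 48 h exposure at 37 °C after a 24 h preincubation. Adherent cells were fixed with cold TCA and stained with 0.4% SRB, and absorbance was read at 515 nm. Inhibition % was taken as 100 minus growth %, and the mean across all lines was reported.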

SK-MEL-5 = test: Cytotoxicity against human SK-MEL-5 cells assessed as cell growth at 10 uM; details: read-out: Activity; summary of the method: as §1
PC-3 = test: Cytotoxicity against human PC3 cells assessed as cell growth at 10 uM; details: read-out: Activity; summary of the method: as §1
MDA-MB-231 = test: Cytotoxicity against human MDA-MB-231 cells assessed as cell growth at 10 uM; details: read-out: Activity; summary of the method: as §1
UACC-257 = test: Cytotoxicity against human UACC257 cells assessed as cell growth at 10 uM; details: read-out: Activity; summary of the method: as §1
SN12C = test: Cytotoxicity against human SN12C cells assessed as cell growth at 10 uM; details: read-out: Activity; summary of the method: as §1
OVCAR-4 = test: Cytotoxicity against human OVCAR4 cells assessed as cell growth at 10 uM; details: read-out: Activity; summary of the method: as §1
RXF 393 = test: Cytotoxicity against human RXF393 cells assessed as cell growth at 10 uM; details: read-out: Activity; summary of the method: as §1
SK-MEL-28 = test: Cytotoxicity against human SK-MEL-28 cells assessed as cell growth at 10 uM; details: read-out: Activity; summary of the method: as §1
NCI-H522 = test: Cytotoxicity against human NCI-H522 cells assessed as cell growth at 10 uM; details: read-out: Activity; summary of the method: as §1
MDA-MB-468 = test: Cytotoxicity against human MDA-MB-468 cells assessed as cell growth at 10 uM; details: read-out: Activity; summary of the method: as §1

COc1cc(C)cc(-c2c(-c3ccnc(-c4cccc(NC(C)=O)c4)c3)cnn2CC#N)c1
growth at 10 µM (NCI-H23): 95.3% | growth at 10 µM (LOX IMVI): 97.5% | growth at 10 µM (SNB-75): 72.4% | growth at 10 µM (SK-OV-3): 93.3% | growth at 10 µM (TK-10): 67.1% | growth at 10 µM (SK-MEL-2): 92.1% | growth at 10 µM (OVCAR-5): 91.6% | growth at 10 µM (A549): 86.7% | growth at 10 µM (HCT-15): 94.5% | growth at 10 µM (NCI/ADR-RES): 87.3% | growth at 10 µM (SNB-19): 89.6% | growth at 10 µM (T47D): 79.3% | growth at 10 µM [1]: 79.9% | growth at 10 µM (SR): 80.9% | growth at 10 µM (SW-620): 104% | growth at 10 µM (M14): 96.3% | growth at 10 µM (NCI-H460): 107% | growth at 10 µM (SF-295): 102% | growth at 10 µM [2]: 99% | growth at 10 µM (U-251): 94.3% | growth at 10 µM (UO-31): 63.6% | growth at 10 µM (OVCAR-3): 109% | growth at 10 µM (COLO 205): 93.5% | growth at 10 µM (IGROV-1): 98.4% | growth at 10 µM (NCI-H322M): 96.9% | growth at 10 µM (MOLT-4): 82.8% | growth at 10 µM (EKVX): 100% | growth at 10 µM (K562): 86.4% | growth at 10 µM (HL-60(TB)): 74.7% | growth at 10 µM (Malme-3M): 108% | growth at 10 µM (DU-145): 105% | growth at 10 µM (BT-549): 79.1% | growth at 10 µM (CAKI-1): 77.3% | growth at 10 µM (HT-29): 99.4% | growth at 10 µM (SF-539): 84.5% | growth at 10 µM (MCF7): 85% | growth at 10 µM (A498): 74.2% | growth at 10 µM (CCRF-CEM): 88.9% | growth at 10 µM (HOP-92): 79.6% | growth at 10 µM (NCI-H226): 93.1% | growth at 10 µM (SF-268): 97.3% | growth at 10 µM (HOP-62): 98.9% | growth at 10 µM (ACHN): 86% | growth at 10 µM (HCC 2998): 101% | growth at 10 µM (MDA-MB-435): 99.6% | growth at 10 µM (KM12): 109% | growth at 10 µM (OVCAR-8): 88% | growth at 10 µM (786-0): 84% | growth at 10 µM (UACC-62): 81.6% | growth at 10 µM (HCT-116): 96.4% | inhibition of growth at 10 µM [3]: 9.4% | growth at 10 µM (SK-MEL-5): 86.9% | growth at 10 µM (PC-3): 85.8% | growth at 10 µM (MDA-MB-231): 86.5% | growth at 10 µM (UACC-257): 89.8% | growth at 10 µM (SN12C): 83% | growth at 10 µM (OVCAR-4): 99.7% | growth at 10 µM (RXF 393): 81.5% | growth at 10 µM (SK-MEL-28): 104% | growth at 10 µM (NCI-H522): 82.5% | growth at 10 µM (MDA-MB-468): 82.8%
